# Compound activity deposited in PubChem BioAssay by several laboratories.
# p47phox inh – blocks human p47phox regulatory protein of NADPH oxidases | P14598 | p47phox/p22phox peptide binding, fluorescence polarization, 2 h | inhibition, % at 24.7 µM | actives 0.53% (n = 220,000) | AID 1274;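 active means inhibition above about 30%, limit read from the data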;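 further: 0% = p47phox with labelled peptide and 100% = labelled peptide alone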
# PHOSPHO1 block – PHOSPHO1 (human) inhibition. recombinant PHOSPHO1, absorbance phosphatase assay. inhibition, % at 13.3 µM. actives 1.1% (n = 290,000). AID 1565; in the data active means inhibition above about 60%
# ABCG2 block – human ABCG2 inhibition, ABCB1 as counter-screen; AID 1325; inhibition, % at 6.6 µM; actives 0.1% (n = 190,000); Q9UNQ0; IgMXP3 cells, JC-1 efflux, flow cytometry;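 active means inhibition above 80%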;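 further: 0% = DMSO and 100% = nicardipine control wells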
# Target sequence (Q9UNQ0 whole entry, looked up): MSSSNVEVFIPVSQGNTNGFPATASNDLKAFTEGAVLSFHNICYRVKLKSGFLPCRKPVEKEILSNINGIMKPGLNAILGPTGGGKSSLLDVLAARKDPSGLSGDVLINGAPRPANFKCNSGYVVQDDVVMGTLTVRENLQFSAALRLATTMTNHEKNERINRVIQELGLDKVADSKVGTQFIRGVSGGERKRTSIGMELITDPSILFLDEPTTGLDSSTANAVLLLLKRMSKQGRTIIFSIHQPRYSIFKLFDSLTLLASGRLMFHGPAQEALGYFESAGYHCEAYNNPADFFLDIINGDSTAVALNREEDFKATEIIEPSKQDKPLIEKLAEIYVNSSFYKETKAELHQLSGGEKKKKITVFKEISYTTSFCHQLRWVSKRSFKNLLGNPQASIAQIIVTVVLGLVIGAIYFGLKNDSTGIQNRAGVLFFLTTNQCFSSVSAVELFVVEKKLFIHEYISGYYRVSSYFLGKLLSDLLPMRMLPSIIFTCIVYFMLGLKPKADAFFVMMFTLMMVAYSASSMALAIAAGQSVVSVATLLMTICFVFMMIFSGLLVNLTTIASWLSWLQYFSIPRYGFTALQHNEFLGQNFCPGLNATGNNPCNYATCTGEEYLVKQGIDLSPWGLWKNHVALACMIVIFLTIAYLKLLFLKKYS
#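 Test system: ABCG2 IgMXP3 and barcoded ABCB1 CCRF-Adr cell mix; Schedule: cells with compound and JC-1, 10 min at 25 °C, rotating, no wash; Technique: flow cytometry of retained JC-1 fluorescence; Measure: % inhibition of efflux relative to nicardipine and DMSO; Controls: nicardipine high and DMSO low controls.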
# PKD1 kinase inh – PKD1 (human) kinase inhibition. Q15139. PKD1 kinase fluorescence polarization assay. inhibition, % (no concentration beside the values). actives 0.056% (n = 200,000). AID 797; in the data active means inhibition above about 50%
# HSV replic up – HSV replication enhancement; actives 0.005% (n = 220,000); AID 1956; maximum fold increase; HSV replication augmentation in cells, fold increase; in the data active means maximum fold increase above about 1.5; tested in PC3 cells
# ABCB1 inh – human ABCB1 inhibition, ABCG2 as counter-screen; P08183; CCRF-Adr cells, JC-1 efflux, flow cytometry; inhibition, % at 6.6 µM; actives 0.067% (n = 190,000); AID 1326; in the data active means inhibition above about 40%;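 further: 0% = vehicle and 100% = reference inhibitor; higher value means more JC-1 retained so stronger ABCB1 efflux block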
# FP interf 140K – counter-screen for PKD inhibitors: fluorescence polarization interference; PKD1 FP assay interference counter-screen; AID 1315; inhibition, % at 10 µM; 85 tested, under 10 active; shares compounds with PKD1 kinase inh; call rule not given here
# ABCB1 confirm – inhibits human ABCB1 efflux, confirmed at single point | inhibition, % at 6.6 µM | actives 7% (n = 270) | CCRF-Adr cells, JC-1 efflux, flow cytometry | shares compounds with ABCG2 block | AID 1451;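 active means inhibition of pump activity above 50%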;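 further: 0% = DMSO and 100% = nicardipine full pump inhibition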
# ABCG2 confirm – confirmation of human ABCG2 transporter inhibitors, ABCB1 counter-screen. inhibition, % at 6.6 µM. shares compounds with ABCG2 block. actives 6% (n = 270). IgMXP3 cells, JC-1 efflux, flow cytometry;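 active means inhibition above 50%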;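 further: 0% = DMSO wells and 100% = nicardipine pump inhibitor wells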
# IgMXP3 fluor – counter-screen for ABCG2 inhibitors: compound fluorescence in IgMXP3 cells. shares compounds with ABCG2 block. AID 1480. fluorescence at 6.6 µM. actives 30% (n = 270). compound autofluorescence 488/530 nm, flow; stronger effect = higher value;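 active means fluorescence in ABCG2-expressing cells above the plate's control-well mean plus 3 SD, cut at about 15 in these data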;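 further: median cell fluorescence with compound minus that of DMSO-treated control cells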
# CCRF autofluor – CCRF-Adr autofluorescence flag for ABCB1 confirmation. shares compounds with ABCG2 block. CCRF-Adr cells, compound autofluorescence 488/530 nm, flow cytometry; stronger effect = higher value. fluorescence at 6.6 µM. actives 30% (n = 270);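 active means fluorescence beyond the plate control mean plus 3 SD, with a fluorescence-to-maximum score over 2, cut at about 25 in these data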
# Starred values were filed as active, the others as inactive; i = inactive; . = not tested or not shown; ! = a repeat was not active. Rows were chosen to be rich in hits. Some 1.6% of all compounds tested hit in one or more screens of this group.
SMILES,p47phox inh,PHOSPHO1 block,ABCG2 block,PKD1 kinase inh,HSV replic up,ABCB1 inh,others
O=C(CCc1nnc2ccc(NCc3ccc(F)cc3)nn12)N1CCC2(CC1)OCCO2,.,19.1,.,.,.,.,
CCCNC(=O)N1CCC2(CC1)OCCO2,-5.3,61.5*,0.7,8.4,i,0.1,
O=C(c1ccc2c3c(cccc13)CC2)C1CCCN(Cc2ncc[nH]2)C1 (centres undefined),-25.5,44.9,2.4,-4.6,i,0.9,
Cc1c2ccncc2c(C)c2c1[nH]c1ccccc12,94.7*,-18.5,19.5,86.9*,i,11.9,
COC(=O)CSC1=NP(=S)(SCC(=O)OC)N2CCCC2=C1C#N (centres undefined),-5.5,67.4*,0.9,-1.5,i,0.4,
CC1=NN(c2ccccc2)C(=O)/C1=C/c1c(O)[nH]c(=O)[nH]c1=O,-2.0,32.0,-2.5,0.8,i,-1.3,
CCN(CC)c1ccc(/C=C2\C(=O)NC(=O)N(Cc3ccco3)C2=O)cc1,126.5*,-12.5,-1.2,1.9,i,0.6,
S=C=Nc1ccccn1,-3.0,61.2*,2.8,-6.0,i,0.8,
CCN(CC)C(=O)c1ccc2c(c1)C1C(Cl)C(Sc3ccccc3[N+](=O)[O-])CC1C(C(=O)O)N2 (centres undefined),46.1*,-20.9,.,.,i,.,
CCCCCCNC(=O)N[C@H](Cc1ccc(O)cc1)C(=O)NCCC[C@H]1CN2C(=NC[C@H]2CCC)N1CC1CCC1,59.9*,-50.4,.,.,.,.,
O=C1Nc2ccccc2/C1=C/c1cnc[nH]1,2.1,36.3,10.6,69.5*,i,0.8,FP interf 140K=-24.2
CCN(CC)P(=O)(/C=C(\Cl)c1ccccc1)/C=C(\Cl)c1ccccc1,-13.4,16.5,1.1,-0.4,i,0.6,
CN1C(=O)NC(=O)/C(=C/c2ccc([N+](=O)[O-])o2)C1=O,-48.3,16.6,.,.,i,.,
COC(=O)C(=O)N1CC2(C)CNCC(C)(C1)C2=O,-8.2,11.7,1.3,4.2,i,0.6,
Cc1ccc2c(c1Cl)NC(C(=O)O)C1CC(Sc3ccccc3[N+](=O)[O-])C(Cl)C21 (centres undefined),2.7,-98.4,.,.,i,.,
Oc1ccc(/C=N/NP(=S)(c2ccccc2)c2ccccc2)cc1,-40.5,83.3*,.,-2.4,i,.,
Oc1ccccc1CN(CCc1ccccc1)Cc1ccccc1,.,28.7,.,.,.,.,
Cc1cccc(N2C(=O)NC(=O)/C(=C\c3ccc4c(c3)CCCN4Cc3ccccc3)C2=O)c1,-272.4,7.4,63.9,18.4,i,49.7*,ABCB1 confirm=0.8;ABCG2 confirm=-0.8;IgMXP3 fluor=14*;CCRF autofluor=59.4*
CC1=NN(c2ccccc2)C(=O)C1/C=C1/C(=O)NC(=O)N(c2cccc(C)c2)C1=O (centres undefined),-32.2,54.9,-0.2,-8.1,i,0.3,
CC(C)(C)NS(=O)(=O)c1ccc(OCC(=O)N2CCN(Cc3ccccc3)CC2)cc1,1.4,60.1*,1.7,-12.8,i,0.6,
COc1cc2c(cc1OC)-c1c(OC)c(OC)c(OC)c3ccnc(c13)C2=O,-0.9,-11.1,25.0,50.3*,i,5.5,FP interf 140K=-18.0
COc1cc2c(cc1OC)-c1c(OC)c(OC)cc3c1[C@H](C2)[N+](C)(C)CC3,-6.7,32.9,-1.6,-7.7,i,1.2,
CCOP(=S)(OCC)N1CCOCCOCCN(P(=S)(OCC)OCC)CCOCCOCC1,-5.5,10.8,-0.4,-1.2,i,1.0,
CCn1cc(/C=c2/sc3n(c2=O)C2c4ccccc4OC(C)(N=3)C2C(=O)OC)c(C)n1 (centres undefined),-4.7,-33.8,26.1,4.8,i,52.7*,ABCB1 confirm=13.5;ABCG2 confirm=11.9;IgMXP3 fluor=18.4*;CCRF autofluor=12.8
CCCNS(=O)(=O)c1ccc(OCC(=O)N2CCN(Cc3ccccc3)CC2)cc1,4.0,-10.0,34.8,4.8,i,3.0,
SMILES,p47phox inh,PHOSPHO1 block,ABCG2 block,PKD1 kinase inh,HSV replic up,ABCB1 inh,others
FC(F)(F)c1ccc2c(c1)N(CCCN1CCN(CCCl)CC1)c1ccccc1S2,-5.1,63.9*,4.6,-2.6,i,1.0,
O=C(CCl)NCC1CCCO1 (centres undefined),-4.9,1.8,3.9,-2.8,i,0.3,
CCS(=O)(=O)N1CCC(C(=O)N2CCC3(CC2)OCCO3)CC1,-8.0,14.3,7.5,-6.4,i,1.2,
CCCCn1c(NS(=O)(=O)c2ccccc2)c(C(=O)OCC)c2nc3ccccc3nc21,-15.4,83.4*,-4.4,-2.2,i,-0.3,
Cn1c[n+](C)cc1C(O)c1ccccc1 (centres undefined),-0.4,96.3*!,1.0,1.3,i,0.5,
CNC(=S)NC1CC2CCCC(C1)N2CC(C)C (centres undefined),39.8*,-13.5,2.6,-0.4,i,0.7,
COc1cc(CNCCc2c[nH]c3ccccc23)cc(OC)c1,.,-14.0,.,.,.,.,
COc1cc(CC2(CCc3ccncc3)C(=O)NC(=O)NC2=O)cc(OC)c1OC,7.2,32.4,7.5,1.7,i,-0.2,
CC12CCC3C(CC=C4CC(O)CCC43C)C1C/C(=C\c1cccc(F)c1)C2=O (centres undefined),-2.8,3.6,3.5,5.5,i,0.4,
